PRMT1 inh – blocks human protein arginine methyltransferase 1. AID 652257. recombinant PRMT1, activity-based probe fluorescence polarization. 370,000 compounds, 1.3% hits. inhibition, % at 2.79 µM. Q99873;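 active = inhibition above about 21% made by adding two undisclosed values, limit read from the data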
TDP2 absorb – TDP2 (human) inhibition, absorbance primary screen. O95551. 370,000 compounds, 0.34% hits. recombinant TDP2, T5PNP hydrolysis, p-nitrophenol absorbance 415 nm. AID 720702. inhibition, % at 12.8 µM;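 active = inhibition above the mean of all tested compounds plus 3 SD, set per campaign, cut at about 25% in these data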;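 also: 0% = DMSO with enzyme and 100% = buffer with substrate but no TDP2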
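Incubation: 2 h at 37 °C; Test system: recombinant human TDP2; Quantity: enzyme 120 nM; Read-out basis: percent inhibition; Medium: 50 mM Tris-HCl pH 7.5 with Mg2+, KCl, DTT, BSA; Repeats: single replicate; Compound: 12.8 µM single point, 1% DMSO; Signal: epi absorbance; Reagent: 5 mM T5PNP chromogenic substrate; Benchmarks: no-enzyme high, DMSO-plus-enzyme low.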
GSTO1 counter – counter-screen for RBBP9 inhibitors: inhibitors of human GSTO1; P78417; inhibition, % at 5.96 µM; AID 1974; recombinant GSTO1, activity-based probe fluorescence polarization; 300,000 compounds, 1.1% hits;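 active = inhibition above the campaign mean inhibition plus 3 SD, cut at about 35% in these data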;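 also: 0% = GSTO1-1 with DMSO and 100% = wells lacking GSTO1-1 enzyme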
PAD4 FP inh – blocks human protein arginine deiminase 4 | Q9UM07 | recombinant PAD4, RCA probe fluorescence polarization | inhibition, % at 6.36 µM | 330,000 compounds, 0.41% hits | AID 485272;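 active = percent inhibition above a cutoff equal to the mean of all tested compounds plus 3 SD, cut at about 15% in these data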;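 also: 0% = PAD4 with RCA probe and DMSO and 100% = probe without PAD4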
E coli Lon inh – inhibits E. coli Lon protease; AID 602123; 360,000 compounds, 0.42% hits; purified E. coli Lon protease, fluorescence polarization; P0A9M0; inhibition, % at 7.94 µM; in the data active = inhibition above about 13%, passing the limit was not always enough;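 also: 0% = enzyme with probe and DMSO and 100% = no enzyme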
PRMT1 inh conf – PRMT1 (human) inhibition, FP confirmation. 3,300 compounds, 42% hits. inhibition, % at 2.79 µM. shares compounds with PRMT1 inh. AID 687036. recombinant His-PRMT1, activity-based probe fluorescence polarization;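 active = mean inhibition across replicates above the hit cutoff derived for the earlier primary screen, cut at about 22% in these data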
Starred values were filed as active, the others as inactive; x = no result shown. A selection: hits, their analogues and other compounds. The true share with any hit is near 2.5%.

SMILES	PRMT1 inh	TDP2 absorb	GSTO1 counter	PAD4 FP inh	E coli Lon inh	PRMT1 inh conf
COC(=O)CCC(=O)OC1(C)C(=O)C=C2C=C(c3ccsc3)OC=C2C1=O (centres undefined)	x	x	32	-14	-21	x
O=C(NCc1ccccc1)C1=C[C@@H](c2coc3ccccc3c2=O)C[C@@H](OCCCCO)O1	2	9	7	-2	-13	x
O=c1c(-c2ccco2)nc2ccccc2n1C(c1ccccn1)c1nc2ccccc2[nH]1 (centres undefined)	57*	5	x	x	x	12
Cn1c(=O)[nH]c(=O)c2c1nc(SCC(=O)O)n2CCc1ccccc1	26*	6	-2	-1	-3	5
CC(C(=O)N1CCCC1)N(C)CC(=O)Nc1cccc(F)c1 (centres undefined)	-2	2	x	-4	6	x
Cc1ccc(-c2cc(C(=O)O)c3cc(Br)ccc3n2)o1	77*	-9	-7	8	1	81*
O=[N+]([O-])c1ccc2c(c1)Cc1cc(F)ccc1-2	1	4	x	x	0	x
COc1cccc(NC(=O)c2cc(-c3ccc(C)o3)nc3ccccc23)c1	10	14	-5	-3	-8	x
O=C(CNC(=O)c1ccccc1)NCC(=O)OCC(=O)c1ccc([N+](=O)[O-])cc1	35*	1	13	-3	0	49*
COc1cccc(CNC(=O)[C@@H]2CCCN2C(=O)[C@@H]2CCCN2C(=O)c2cccs2)c1	1	-2	x	x	-5	x
COC(=O)[C@@]12CCCCC3=C1N(CCC3)C(=O)[C@H]2CC(=O)NCc1ccc(C)o1	-1	7	x	x	x	x
O=S1(=O)c2ccc(N3CCC[C@H]3CO)cc2OCCCN1C1CC1	-4	2	x	x	x	x
CCCCc1ccc(CC(=O)Nc2cc(S(=O)(=O)N3CCOCC3)ccc2O)cc1	32*	9	x	-3	-9	13
CN(C)c1ccc2c(=O)cc[nH]c2c1	0	-1	x	x	-4	x
CCOC(=O)C1=C(N)n2c(s/c(=C\c3ccco3)c2=O)=C(C(=O)OC(C)C)C1c1ccco1 (centres undefined)	43*	4	4	-6	-14	6
CCCCNC(=O)/C=C1\Sc2ccccc2NC1=O	0	3	-2	2	-9	x
O=C(O)CCc1ccc(-c2ccc(Cl)cc2)o1	19	-9	20	-1	1	x
COc1ccc(C2Nc3ccccc3C(=O)N2Cc2ccc(C)o2)cc1COc1c(C)cccc1C (centres undefined)	39*	-4	x	x	x	3
Cc1csc(NC(=O)CSc2sc3c(O)cc(=O)[nH]c3c2C#N)n1	81*	8	9	-26	-9	8
Clc1ccc(NCc2ccsc2)cc1	x	x	-1	-4	x	x
CCn1c(CNC(=O)c2ccc(OC)cc2)nnc1SCC(=O)c1ccccc1	9	3	-5	-4	0	x
COc1ccc(NC(=O)c2cc(C3CCCCN3S(=O)(=O)Cc3ccccc3)on2)cn1 (centres undefined)	-2	7	x	x	7	x
CCOc1cc(/C=C2\SC(=S)N(C(C(=O)O)c3ccccc3)C2=O)ccc1O (centres undefined)	25*	-1	-171	-75	-133	-3
Brc1ccccc1Cn1nnc(-c2ccc(N3CCOCC3)cc2)n1	-1	-2	x	x	x	x
COc1ccc(C(C#N)=C2C=CC(=NO)C=C2)cc1	28*	-11	-1	3	-9	6
SMILES	PRMT1 inh	TDP2 absorb	GSTO1 counter	PAD4 FP inh	E coli Lon inh	PRMT1 inh conf
COc1ccc(S[C@]2(C(=O)N(C)C)CC(=O)N(C(=O)c3ccccc3)[C@@H]2c2ccc(OC)cc2)cc1	84*	-9	x	x	x	72*
COc1ccc(N2C(=O)CC(SCC(=O)O)C2=O)cc1 (centres undefined)	25*	-8	4	0	-9	11
CCCCCCCCN1CCS(=O)(=O)N(Cc2ccc(OC)cc2)C(C(=O)OC)C1 (centres undefined)	1	-3	x	x	x	x
Cc1ccc(C)n1-c1sc2c(c1C(=O)O)CCCC2	27*	16	7	-4	-6	1
C[C@@H]1C[C@H]2[C@@H](Cc3ccccc3)C(=O)N3[C@H](c4ccccc4)[C@H](C)C[C@H]3[C@@H](Cc3ccccc3)C(=O)N2[C@@H]1c1ccccc1	-3	-5	x	x	x	x
CCN1CCN(C(=S)c2ccc(OC)cc2)CC1	48*	3	11	-3	9	37*
COc1cc(N=c2ssnc2Cl)cc(OC)c1OC	97*	-6	-6	-1	-2	90*
CC(=O)Nc1ccc(SC(C)C(=O)NC(N)=O)cc1 (centres undefined)	39*	1	6	7	-10	31*
